The source of these data is PubChem BioAssay AID624096 (The Scripps Research Institute Molecular Screening Center, 2012).

Several values for one entry are separate records, joined by “and”; a condition that tells them apart may be missing. Identical values can stand only once. Activity calls are given as the source filed them.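 The calls were made as follows: active = compound needing at most 10 µM to cut the imipenem dose that stops bacterial growth fourfold; inactive = the rest.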

Experiment [1] can be described thus: growth inhibition synergy, Acinetobacter plus imipenem – strain YMC07/8/B3323, clinical isolate, powder samples, late-stage follow-up (AID 624096). The conditions noted are these: VIM-2 Acinetobacter YMC07/8/B3323 growth with imipenem, OD590; measured here: max imipenem potentiation fold; stronger effect = higher value. Summed up:
(§1)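 System – Acinetobacter cells in broth microdilution · Technique – OD590 turbidity · Incubation – growth of at least 18 h, aerobic, 37 °C · Medium – CAMHB · Dosing – compound two-fold series crossed with imipenem · Read-out – CLSI MIC · Probe or stimulus – imipenem, two-fold titration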

Experiment [2] concerns VIM-2 Acinetobacter YMC07/8/B3323 growth with imipenem, OD590. The description is as above. An outline of the steps:
as §1

For `CN1CCN(NC(=O)CN2C(=O)/C(=C/c3c(F)c(F)c(F)c(F)c3F)SC2=S)CC1`, the fold potentiation in experiment [1] stood at 2. Besides, in experiment [2], the MIC is > 50 µM (inactive).
As to `O=C(CN1C(=O)/C(=C/c2c(Cl)ccc(Cl)c2Cl)SC1=S)N1CCN(c2ccccc2Cl)CC1`, the MIC in experiment [2] was > 50 µM (inactive).
For `CC(C)(C)OC(=O)N1CCN(NC(=O)CN2C(=O)/C(=C/c3c(Cl)cccc3Cl)SC2=S)CC1`, in experiment [1], the fold potentiation came to 16. Also, the minimum inhibitory concentration (MIC) in experiment [2] was 3.12 µM.
For `O=C(O)CN1C(=O)/C(=C/c2c(F)cccc2Cl)SC1=S`, in that order: 2 and > 50 µM (inactive).
Turning to `CN1CCN(NC(=O)CN2C(=O)/C(=C/c3ccc([N+](=O)[O-])cc3)SC2=S)CC1`, in experiment [2], the MIC was > 50 µM (inactive).
Consider `O=C(CN1C(=O)/C(=C/c2c(Cl)ccc(Cl)c2Cl)SC1=S)NN1CCCCC1`, for which the fold potentiation in experiment [1] worked out at 16. In addition, the MIC in experiment [2] was 3.12 µM.
For the compound `O=C(O)CN1C(=O)/C(=C/c2ccc3ccccc3n2)SC1=S`, the MIC in experiment [2] was > 50 µM (inactive).
In the case of `CN1CCN(NC(=O)CN2C(=O)/C(=C/c3ccccc3Br)SC2=S)CC1`, the fold potentiation in experiment [1] stood at 4. For the same compound, the MIC in experiment [2] was > 50 µM (inactive).
For `O=C(CN1C(=O)/C(=C/c2c(Cl)cccc2Cl)SC1=S)NCc1ccccn1`, in that order: 16 and 6.25 µM.
For `CN1CCN(NC(=O)CN2C(=O)/C(=C/c3c(F)cccc3Br)SC2=S)CC1`, in that order: 2 and > 50 µM (inactive).
For the compound `O=C(CN1C(=O)/C(=C/c2c(Cl)cccc2Cl)SC1=S)Nc1cccnc1`, the fold potentiation in experiment [1] is 16. Moreover, the MIC in experiment [2] is 6.25 µM.
As to `O=C(O)CN1C(=O)/C(=C/c2c(F)cccc2Br)SC1=S`, the fold potentiation in experiment [1] amounted to 2. Moreover, the MIC in experiment [2] was > 50 µM (inactive).
For the compound `CC(C)(C)OC(=O)N1CCN(NC(=O)CN2C(=O)/C(=C/c3c(Cl)ccc(Cl)c3Cl)SC2=S)CC1`, the fold potentiation in experiment [1] is 16. For the same compound, the minimum inhibitory concentration (MIC) in experiment [2] was 0.781 µM.
For `Cc1cc(C)c(/C=C2\SC(=S)N(CC(=O)O)C2=O)c(C)c1`, the MIC in experiment [2] was > 50 µM (inactive).
`CCOC(=O)/C=C1\SC(=S)N(CC(=O)O)C1=O`: the MIC in experiment [2] is > 50 µM (inactive).
As to `O=C(CN1C(=O)/C(=C/c2c(Cl)cccc2Cl)SC1=S)NN1CCN(C(=O)c2ccccc2)CC1`, the fold potentiation in experiment [1] was 16. Moreover, the MIC in experiment [2] was 3.12 µM.
Regarding `O=C(O)CN1C(=O)/C(=C/c2cccnc2)SC1=S`, the MIC in experiment [2] is > 50 µM (inactive).
`C[N+]1(OS(C)(=O)=O)CCN(NC(=O)CN2C(=O)/C(=C/c3c(Cl)ccc(Cl)c3Cl)SC2=S)CC1`: the fold potentiation in experiment [1] came to 32. Also, the MIC in experiment [2] is 0.195 µM.
Regarding `CN1CCN(C(=O)CN2C(=O)/C(=C/c3c(Cl)ccc(Cl)c3Cl)SC2=S)CC1`, in experiment [1], the fold potentiation was 16 and 32. The minimal inhibitory concentration (MIC) in experiment [2] was 1.56 µM and 0.781 µM.
Turning to `O=C(O)CN1C(=O)/C(=C/c2ccccc2Br)SC1=S`, in experiment [1], the fold potentiation was 2. The MIC in experiment [2] was > 50 µM (inactive).
For the compound `O=C(CN1C(=O)/C(=C/c2c(Cl)ccc(Cl)c2Cl)SC1=S)NCc1ccccn1`, the fold potentiation in experiment [1] was 16 and 32. Also, the MIC in experiment [2] was 1.56 µM.
With `CN1CCN(NC(=O)[C@H](Cc2ccccc2)N2C(=O)/C(=C/c3c(Cl)cccc3Cl)SC2=S)CC1`, in experiment [1], the fold potentiation turned out to be 8. Besides, in experiment [2], the MIC is > 25 µM (inactive).
For `CC(C)C(C(=O)NN1CCN(C)CC1)N1C(=O)/C(=C/c2c(Cl)ccc(Cl)c2Cl)SC1=S` (stereo unspecified), in experiment [1], the fold potentiation worked out at 32. The MIC in experiment [2] is 1.56 µM.
With `CN1CCN(C(=O)CN2C(=O)/C(=C/c3c(Cl)cccc3Cl)SC2=S)CC1`, in experiment [1], the fold potentiation is 16. Further, the MIC in experiment [2] is 6.25 µM.
For `CCOC(=O)/C=C1\SC(=S)N(CC(=O)NN2CCN(C)CC2)C1=O`, in that order: 2 and > 50 µM (inactive).
On to `Cc1cc(C)n(NC(=O)CN2C(=O)/C(=C/c3c(Cl)cccc3Cl)SC2=S)c(=O)c1`, for which the fold potentiation in experiment [1] was found to be 32. Besides, the MIC in experiment [2] is 1.56 µM.
For `CN1CCN(NC(=O)CN2C(=O)/C(=C/c3cccnc3)SC2=S)CC1`, in that order: 4 and > 50 µM (inactive).
Regarding `O=C(O)CN1C(=O)/C(=C/c2c(Cl)cccc2Cl)SC1=S`, the fold potentiation in experiment [1] is 16. Besides, the MIC in experiment [2] was 12.5 µM (inactive).
In the same order, the values of `O=C(CN1C(=O)/C(=C/c2c(Cl)cccc2Cl)SC1=S)NCc1ccncc1` are 16 and 6.25 µM.
For the compound `CCN(CC)OC(=O)CN1C(=O)/C(=C/c2c(Cl)cccc2Cl)SC1=S`, in experiment [1], the fold potentiation was determined as 8. Moreover, in experiment [2], the MIC is 12.5 µM (inactive).
Consider `O=C(CN1C(=O)/C(=C/c2c(Cl)cccc2Cl)SC1=S)NN1CCNCC1`, for which, in experiment [1], the fold potentiation is 16. Further, in experiment [2], the MIC was 3.12 µM.
As for `CN1CCN(NC(=O)CN2C(=O)/C(=C/c3c(Cl)ccc(C(F)(F)F)c3Cl)SC2=S)CC1`, the fold potentiation in experiment [1] was found to be 16. Further, the MIC in experiment [2] is 3.12 µM.
For `O=C(CN1C(=O)/C(=C/c2c(Cl)cccc2Cl)SC1=S)NN1CCCCC1`, in experiment [1], the fold potentiation came to 16. In addition, in experiment [2], the MIC is 3.12 µM.
With `Cc1ccc(S(=O)(=O)N2CCN(NC(=O)CN3C(=O)/C(=C/c4c(Cl)cccc4Cl)SC3=S)CC2)cc1`, in experiment [2], the MIC was > 25 µM (inactive).
As to `O=C(O)CN1C(=O)/C(=C/c2c(F)cccc2C(F)(F)F)SC1=S`, the fold potentiation in experiment [1] was 2. The MIC in experiment [2] was > 25 µM (inactive).
In the same order, the values of `Cc1cc(C)c(/C=C2\SC(=S)N(CC(=O)NN3CCN(C)CC3)C2=O)c(C)c1` are 4 and > 25 µM (inactive).
For `CN1CCN(NC(=O)C(Cc2ccc(Cl)cc2)N2C(=O)/C(=C/c3c(Cl)ccc(Cl)c3Cl)SC2=S)CC1` (stereo unspecified), in that order: 32 and 1.56 µM.
`O=C(O)CN1C(=O)/C(=C/c2c(Cl)ccc(C(F)(F)F)c2Cl)SC1=S`: the fold potentiation in experiment [1] was found to be 8. Also, the MIC in experiment [2] is 6.25 µM.
For `CN1CCN(NC(=O)C(Cc2ccccc2)N2C(=O)/C(=C/c3c(Cl)ccc(Cl)c3Cl)SC2=S)CC1` (stereo unspecified), in that order: 32 and 1.56 µM.
Regarding `O=C(CN1C(=O)/C(=C/c2c(Cl)cccc2Cl)SC1=S)NN1CCN(Cc2ccccc2)CC1`, the minimum inhibitory concentration (MIC) in experiment [2] was 3.12 µM.
`O=C(O)CN1C(=O)/C(=C/c2ccc(F)cc2)SC1=S`: the MIC in experiment [2] was > 50 µM (inactive).
With `O=C(O)CN1C(=O)/C(=C/c2c(Cl)ccc(Cl)c2Cl)SC1=S`, in experiment [1], the fold potentiation is 16. Moreover, the MIC in experiment [2] was 6.25 µM.
In the case of `CN1CCN(NC(=O)CN2C(=O)/C(=C/c3ccc4ccccc4n3)SC2=S)CC1`, the MIC in experiment [2] is > 50 µM (inactive).
As for `CN1CCN(NC(=O)CN2C(=O)/C(=C/c3c(F)cccc3Cl)SC2=S)CC1`, the fold potentiation in experiment [1] is 32. The MIC in experiment [2] was 3.12 µM.
On to `CN1CCN(NC(=O)CN2C(=O)/C(=C/c3c(Cl)cccc3Cl)SC2=S)CC1`, for which, in experiment [1], the fold potentiation was 32. Also, the MIC in experiment [2] was 3.12 µM and 6.25 µM.
`O=C(O)CN1C(=O)/C(=C/c2c(F)c(F)c(F)c(F)c2F)SC1=S`: the fold potentiation in experiment [1] is 2. The MIC in experiment [2] was > 50 µM (inactive).
Turning to `O=C(O)CN1C(=O)/C(=C/c2c(F)cccc2F)SC1=S`, the fold potentiation in experiment [1] was determined as 2. Moreover, in experiment [2], the MIC is > 50 µM (inactive).
For `O=C(O)CN1C(=O)/C(=C/c2ccc([N+](=O)[O-])cc2)SC1=S`, the fold potentiation in experiment [1] amounted to 2. Further, the MIC in experiment [2] is > 50 µM (inactive).
On to `CC(=O)N1CCN(NC(=O)CN2C(=O)/C(=C/c3c(Cl)cccc3Cl)SC2=S)CC1`, for which the fold potentiation in experiment [1] worked out at 32. Also, the MIC in experiment [2] was 6.25 µM.
As to `CN1CCN(NC(=O)CN2C(=O)/C(=C/c3ccc(F)cc3)SC2=S)CC1`, the MIC in experiment [2] is > 50 µM (inactive).
Regarding `CN1CCN(NC(=O)CN2C(=O)/C(=C/c3c(F)cccc3F)SC2=S)CC1`, the fold potentiation in experiment [1] is 4. Also, the MIC in experiment [2] was > 25 µM (inactive).
With `CN1CCN(NC(=O)CN2C(=O)/C(=C/c3c(F)cccc3C(F)(F)F)SC2=S)CC1`, the fold potentiation in experiment [1] amounted to 2. The MIC in experiment [2] is 3.12 µM.
`O=C(O)CN1C(=O)/C(=C/c2c(C(F)(F)F)ccc(Cl)c2Cl)SC1=S`: the fold potentiation in experiment [1] is 16. The MIC in experiment [2] was 6.25 µM.
For `CC(C)(C)OC(=O)N1CCN(C(=O)CN2C(=O)/C(=C/c3c(Cl)ccc(Cl)c3Cl)SC2=S)CC1`, in that order: 16 and 6.25 µM.
Take `O=C(CN1C(=O)/C(=C/c2c(Cl)cccc2Cl)SC1=S)Nc1cc([N+](=O)[O-])ccc1O`: the MIC in experiment [2] was > 50 µM (inactive).
On to `CN1CCN(NC(=O)CN2C(=O)/C(=C/c3ccc(Cl)cc3)SC2=S)CC1`, for which the MIC in experiment [2] is > 50 µM (inactive).
For `O=C(O)CN1C(=O)/C(=C/c2ccc(Cl)cc2)SC1=S`, in experiment [1], the fold potentiation is 2. Besides, the MIC in experiment [2] is > 50 µM (inactive).
Consider `CC(C)N1CCN(NC(=O)CN2C(=O)/C(=C/c3c(Cl)cccc3Cl)SC2=S)CC1`, for which the fold potentiation in experiment [1] is 32. For the same compound, the MIC in experiment [2] was 6.25 µM.
For `CN1CCN(NC(=O)CN2C(=O)/C(=C/c3c(C(F)(F)F)ccc(Cl)c3Cl)SC2=S)CC1`, in that order: 32 and 3.12 µM.
As for `CN1CCN(NC(=O)CN2C(=O)/C(=C/c3c(Cl)ccc(Cl)c3Cl)SC2=S)CC1`, in experiment [1], the fold potentiation was 32 and 16. The MIC in experiment [2] is 0.781 µM and 1.56 µM and 0.391 µM.
Take `O=C(CN1C(=O)/C(=C/c2c(Cl)ccc(Cl)c2Cl)SC1=S)NN1CCNCC1`: in experiment [1], the fold potentiation stood at 32. Besides, the MIC in experiment [2] is 0.781 µM.
For `O=C(CN1C(=O)/C(=C/c2c(Cl)cccc2Cl)SC1=S)NN1CCN(S(=O)(=O)c2ccc(Cl)cc2)CC1`, in that order: 2 and > 50 µM (inactive).
